Results taken from PubChem BioAssay.
Activity calls are given as the source filed them.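 The calls were made as follows, unless noted: active = compounds giving at least 50% inhibition in the cell-based MKP-3 phosphatase rescue imaging test; inactive = the rest.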

How the values were obtained:
[1] = inhibitors of TNFa-induced NFkB p65 translocation, primary screen, imaging, HUVEC, MLSMR starter and 10KST1 sets (AID 438;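 active = inhibition above 20% together with a positive visual image hit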;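 also: compound added about 3h40 before a 20 min TNFalpha stimulation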;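 as to inhibition: signal is the nuclear over cytoplasmic p65 intensity ratio per well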); conditions: HUVEC TNFa-induced p65 nuclear translocation; cell count: measured here: nuclei count (cytotoxicity indicator), at 2.08 µM; inhibition: at 2 µM, stronger effect = higher value, 0% TNFa-plus-vehicle, 100% no-TNFa wells
[2] = endothelial E-selectin expression blockers – imaging, HUVEC, immunofluorescence, MLSMR starter and 10KST1 sets, primary screen (AID 487;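 active = visually confirmed hit in the image check and inhibition above 20%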;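 as to inhibition: signal is fraction of cell area covered by stained E-selectin grains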;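 as to nuclei count: 100% = median nuclei count of all wells on the same plate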); conditions: HUVEC TNFalpha-induced E-selectin immunofluorescence imaging, at 2 µM; inhibition: stronger effect = higher value; nuclei count: measured here: cell number, toxicity
[3] = Primary imaging screen for DUSP6 inhibitors that restore phospho-Erk in transfected HeLa cells, chemical complementation (AID 609); conditions: HeLa MKP-3 transfected, phospho-Erk imaging KS statistic, at 10 µM, cells stimulated with TPA for 15 min;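 as to inhibition: phospho-Erk level distribution per well compared with pooled transfected vehicle control wells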
[4] = biological target: Dual specificity protein phosphatase 6 (Homo sapiens) (UniProt Q16828); test: as above; conditions: HeLa MKP-3 transfected, phospho-Erk imaging KS statistic; at 10 µM; stronger effect = higher value; cells stimulated with TPA for 15 min
[5] = biological target: Voltage-gated potassium channel subunit beta-2 (Rattus norvegicus) (UniProt P62483); test: inhibitors of rat Kvbeta2 reductase activity – biochemical, NADPH fluorescence, primary screen (AID 622;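 active = fluorescence slope higher than the sample average by over 3 SD, cut at about -0.22 in these data, passing the limit was not always enough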;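 also: slope of raw intensity against log time taken from 70 to 1610 s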); conditions: recombinant KvBeta, 4-cyanobenzaldehyde reduction, at 10 µM, stronger effect = higher value
[6] = biological target: Voltage-gated potassium channel subunit beta-2 (Rattus norvegicus) (UniProt P62483); test: enhancers of rat Kvbeta2 NADPH turnover – biochemical, NADPH fluorescence, primary screen (AID 623;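 active = NADPH fluorescence slope more negative than the mean of all samples by about 3 SD, 99.7% confidence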;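 also: fluorescence intensity change per second fitted from 20 to 320 s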); conditions: Recombinant KvBeta, NADPH fluorescence decrease slope, 10 min; at 10 µM; stronger effect = lower value
[7] = biological target: Muscarinic acetylcholine receptor M4 (Homo sapiens) (UniProt P08173); test: M4-linked GIRK flux change, two-sided – cell-based, HEK293 M4/GIRK, thallium flux, BTC-AM, M4 allosteric agonist project, primary screen (AID 625;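 active = fluorescence slope after compound addition differing from the mean of all tested samples at 99.7% confidence, mostly higher but some lower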;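 also: thallium influx through GIRK channels coupled to M4 in HEK293 cells with BTC-AM dye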); conditions: at 10 µM, actives lie on both sides
Outline: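 Material: M4/GIRK1/GIRK2 stable HEK293 cell line. Medium: pH 7.3 thallium assay buffer. Dosing: single compound concentration, 10 µM final. Schedule: 1 h dye loading, 2 min kinetic read. Measured by: kinetic fluorescence with BTC-AM dye. Read-out: post-addition slope, 15–24 s, of baseline-normalized fluorescence. Benchmarks: carbachol and DMSO controls.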

[8] = inhibitors of larval lipid processing in zebrafish, primary screen, whole organism, PED6 fluorescence, gall bladder and intestine (AID 686;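 active = a full or partial loss of lipid-probe fluorescence in the fish gall bladder, intestine or both, judged by eye; inactive = no fluorescence loss, or compound toxic to the fish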;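 also: larvae 5 to 7 days old with five fish per well; signal comes from phospholipase A2 cleavage of quenched PED6 carried via bile; overnight exposure to compound and PED6 before scoring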); conditions: Zebrafish larvae PED6 lipid processing, fluorescence scoring; screened at 20 µM (by protocol)
Outline: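 System: live zebrafish larvae aged 5-7 days, whole organism; measure: graded gall bladder and intestinal fluorescence inhibition per well; incubation: overnight exposure; reagent: ingested quenched lipid PED6 at 100 nM; signal: By-eye fluorescence microscopy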

[9] = loss of swimming-algae plug formation – whole organism, Chlamydomonas reinhardtii, WT vs cilia-less mutant, absorbance, 96-well, primary screen (AID 463189;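 active = inhibition at or above 50% relative to wild type and mutant plate controls; inactive = inhibition below 50%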;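 also: 0% = wild type cc124 cells in DMSO and 100% = ciliumless bld1 mutant cells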); conditions: Chlamydomonas reinhardtii gravitaxis, OD600 absorbance, 2 days; at 10 µM; stronger effect = higher value
[10] = measured here: cell density z-score
[11] = measured here: nuclear c-Myc green intensity z-score
[12] = measured here: nuclear pErk red intensity z-score, stronger effect = higher value

Chain of Muscarinic acetylcholine receptor M4 (Homo sapiens) (P08173 whole entry, looked up): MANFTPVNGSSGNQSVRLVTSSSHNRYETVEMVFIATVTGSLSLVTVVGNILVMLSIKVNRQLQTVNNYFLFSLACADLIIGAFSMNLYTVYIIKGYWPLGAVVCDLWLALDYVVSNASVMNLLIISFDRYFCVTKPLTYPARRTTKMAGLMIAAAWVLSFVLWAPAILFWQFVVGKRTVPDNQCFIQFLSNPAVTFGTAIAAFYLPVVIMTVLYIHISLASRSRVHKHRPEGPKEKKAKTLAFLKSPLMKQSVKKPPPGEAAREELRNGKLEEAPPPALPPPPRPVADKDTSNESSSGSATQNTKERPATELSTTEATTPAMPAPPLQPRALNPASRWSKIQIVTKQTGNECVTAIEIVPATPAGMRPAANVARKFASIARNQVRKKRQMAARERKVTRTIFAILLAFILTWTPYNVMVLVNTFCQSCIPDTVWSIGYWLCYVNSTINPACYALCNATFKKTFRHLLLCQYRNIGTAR
Chain of Dual specificity protein phosphatase 6 (Homo sapiens) (Q16828 whole entry, looked up): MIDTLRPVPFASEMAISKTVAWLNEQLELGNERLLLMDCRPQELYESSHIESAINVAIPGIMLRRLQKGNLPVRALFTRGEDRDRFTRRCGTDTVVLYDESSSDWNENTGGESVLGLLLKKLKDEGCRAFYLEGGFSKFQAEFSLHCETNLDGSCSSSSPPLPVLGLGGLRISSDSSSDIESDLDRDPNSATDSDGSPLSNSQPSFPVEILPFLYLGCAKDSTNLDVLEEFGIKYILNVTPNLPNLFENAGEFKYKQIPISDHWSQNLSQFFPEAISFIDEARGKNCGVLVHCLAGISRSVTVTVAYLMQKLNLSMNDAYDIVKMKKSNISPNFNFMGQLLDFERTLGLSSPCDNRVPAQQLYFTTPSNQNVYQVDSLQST
Chain of Voltage-gated potassium channel subunit beta-2 (Rattus norvegicus) (P62483 whole entry, looked up): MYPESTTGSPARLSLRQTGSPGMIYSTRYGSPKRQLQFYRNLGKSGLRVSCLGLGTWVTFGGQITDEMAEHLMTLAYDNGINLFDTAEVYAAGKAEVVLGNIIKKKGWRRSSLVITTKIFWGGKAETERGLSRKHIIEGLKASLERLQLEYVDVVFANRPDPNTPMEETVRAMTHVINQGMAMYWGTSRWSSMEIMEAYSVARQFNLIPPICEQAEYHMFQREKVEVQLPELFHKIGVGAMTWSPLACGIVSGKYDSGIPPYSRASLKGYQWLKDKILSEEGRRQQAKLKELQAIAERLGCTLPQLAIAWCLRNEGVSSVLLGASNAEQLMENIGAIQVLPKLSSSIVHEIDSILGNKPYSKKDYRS

Compound	cell count [1]	inhibition [1]	inhibition [2]	nuclei count [2]	z-score [3, 10]	z-score [3, 11]	z-score [3, 12]	inhibition [4]	fluorescence slope [5]	NADPH fluorescence slope [6]	fluorescence slope [7]	outcome [8]	inhibition [9]
CC1(C)CCN(Cc2ccccc2)C1CC#N (stereo unspecified)	572	-1.7% (inactive)	-7.9% (inactive)	134%	-0.215	-0.992	0.527	3.97% (inactive)	-0.353 (inactive)	8.5e-06 (inactive)	0.00545 (inactive)	inactive	34.2% (inactive)
COc1ccc(C2=CC(c3ccc(C)cc3)n3nnnc3N2)cc1 (stereo unspecified)	524	-9.2% (inactive)	29.9% (inactive)	186%	-0.166	-0.102	0.752	-9.91% (inactive)	-0.294 (inactive)	-4.1e-05 (inactive)	0.00566 (inactive)	inactive	-5.34% (inactive)
CCCCC(=O)NC(Nc1ccc(C)cn1)(C(=O)OCC)C(F)(F)F (stereo unspecified)	651	-16.3% (inactive)	-59% (inactive)	156%	0.317	-1.54	1.99	1.63% (inactive)	-0.481 (inactive)	-4.4e-05 (inactive)	0.00419 (inactive)	inactive	-0.324% (inactive)
Cn1c(=O)c2c(nc(NCc3ccco3)n2Cc2ccccc2Cl)n(C)c1=O	502	-4.4% (inactive)	-15.6% (inactive)	92.2%	0.653	-0.74	0.354	12.8% (inactive)	-0.463 (inactive)	-2.4e-05 (inactive)	0.00464 (inactive)	inactive	-9.48% (inactive)
CCN(CC)CCN1C(=O)C(=O)/C(=C(/O)c2ccc(OC)cc2)C1c1ccco1 (stereo unspecified)	710	-1.4% (inactive)	4.1% (inactive)	163%	0.167	0.629	0.173	-7.67% (inactive)	-0.496 (inactive)	-6.6e-05 (inactive)	0.00632 (inactive)	inactive	5.19% (inactive)
O=C(NCc1ccccn1)c1ccc(=O)oc1	758	8.2% (inactive)	-1.5% (inactive)	151%	0.015	0.178	-0.703	-3.95% (inactive)	-0.48 (inactive)	-4.4e-05 (inactive)	0.00585 (inactive)	inactive	17.3% (inactive)
COC(=O)c1ccccc1OCc1cccc(C)n1	642	-3.5% (inactive)	-85% (inactive)	138%	0.411	0.832	-0.721	1.9e-07% (inactive)	-0.495 (inactive)	-3.1e-05 (inactive)	0.00518 (inactive)	inactive	-11.3% (inactive)
O=C(CC1SC2=NCCN2C1=O)Nc1ccccc1 (stereo unspecified)	693	-7.8% (inactive)	-79.2% (inactive)	167%	-0.578	0.509	0.504	18.6% (inactive)	-0.42 (inactive)	-5.8e-05 (inactive)	0.00447 (inactive)	inactive	-0.757% (inactive)
CCCCc1cc(=O)oc2c(CN3CCCC3)c(O)ccc12	600	-1.9% (inactive)	32.2% (inactive)	151%	0.99	-0.992	-0.105	4.37% (inactive)	-0.0163 (inactive)	5.9e-06 (inactive)	0.00474 (inactive)	inactive	-2.81% (inactive)
CCOC(=O)CNS(=O)(=O)c1cc(-c2n[nH]c(=O)c3ccccc23)ccc1C	550	-12.6% (inactive)	-67% (inactive)	151%	2.42	0.186	0.634	20.2% (inactive)	-0.47 (inactive)	-0.000102 (inactive)	0.00467 (inactive)	inactive	2.8% (inactive)
CCCCOC(=O)c1[nH]c(C)c(C(=O)OC)c1C	604	-7.5% (inactive)	50.3% (inactive)	98.7%	0.82	-1.07	-0.474	37% (inactive)	-0.481 (inactive)	-1.9e-05 (inactive)	0.00588 (inactive)	inactive	90.5% (active)
CCn1c(SCC(=O)NC2CCCCC2C)nnc1-c1ccc(OC)cc1 (stereo unspecified)	430	-4.4% (inactive)	-37.9% (inactive)	149%	-0.0183	0.142	0.845	7.73% (inactive)	-0.45 (inactive)	-0.000123 (inactive)	0.00502 (inactive)	inactive	-4.06% (inactive)
COc1cccc(C2/C(=C(\O)c3ccc(OC)c(OC)c3)C(=O)C(=O)N2c2cc(C)on2)c1 (stereo unspecified)	715	1.5% (inactive)	-63.2% (inactive)	178%	-0.072	-0.154	1.26	-4.7% (inactive)	-0.449 (inactive)	-3e-05 (inactive)	0.00553 (inactive)	inactive	-1.1% (inactive)
CCSc1nnc(NC(=O)C(C(F)(F)F)C(F)(F)F)s1	702	-5% (inactive)	-40.7% (inactive)	146%	-0.0594	-1.31	-1.04	-0.233% (inactive)	-0.449 (inactive)	-4.7e-05 (inactive)	0.00555 (inactive)	inactive	21.1% (inactive)
Cc1ccc(N(CN2C(=O)C3CC=CCC3C2=O)C(=O)c2ccco2)cc1Cl (stereo unspecified)	419	-4.5% (inactive)	32.8% (inactive)	102%	0.823	-0.172	0.302	-7.28% (inactive)	-0.453 (inactive)	-1.3e-05 (inactive)	0.00483 (inactive)	inactive	30.1% (inactive)
Cc1cc(N2C(=O)C(=O)/C(=C(/O)c3ccc(F)cc3)C2c2cccc(Br)c2)no1 (stereo unspecified)	478	2.6% (inactive)	2.7% (inactive)	145%	0.015	0.305	1.03	1.04% (inactive)	-0.439 (inactive)	-4.6e-05 (inactive)	0.00551 (inactive)	inactive	15.6% (inactive)
COc1ccc(Nc2cc(C)nc(-n3nc(C)cc3C)n2)cc1	454	12% (inactive)	-182% (inactive)	127%	-0.499	-0.357	-1.13	-3.95% (inactive)	-0.427 (inactive)	-2.8e-05 (inactive)	0.00507 (inactive)	inactive	45% (inactive)
CC1(C)Cc2nc3sc4c(N(CCO)CCO)ncnc4c3cc2CO1	383	-7.2% (inactive)	7.7% (inactive)	82.1%	-1.35	0.534	1.17	-4.59% (inactive)	-0.474 (inactive)	-1.1e-05 (inactive)	0.00508 (inactive)	inactive	36.1% (inactive)
COc1cccc(CNc2ncc(Br)cc2Br)c1O	474	-5.4% (inactive)	-263% (inactive)	170%	-1.34	0.935	2.04	-5.62% (inactive)	-0.439 (inactive)	-4.8e-05 (inactive)	0.0052 (inactive)	inactive	5.51% (inactive)
CC1(C)CC(=O)C(C=Nc2ccc(Cl)cn2)=C(O)C1	493	-2.2% (inactive)	-68.2% (inactive)	114%	0.174	-1.57	0.727	15.9% (inactive)	-0.464 (inactive)	-2.5e-06 (inactive)	0.0108 (inactive)	inactive	35.7% (inactive)
COc1cccc(NC(=O)C2CC(=O)n3cnnc3S2)c1 (stereo unspecified)	518	-3.8% (inactive)	12.1% (inactive)	177%	0.777	-1.1	-0.46	35.7% (inactive)	-0.339 (inactive)	-2.8e-05 (inactive)	0.00822 (inactive)	inactive	40.5% (inactive)
O=S(=O)(/C=C/c1ccccc1)Nc1ccc2c(c1)OCO2	371	-6.3% (inactive)	-96.3% (inactive)	154%	0.539	-2	0.714	-2.59% (inactive)	-0.476 (inactive)	-9.8e-05 (inactive)	0.00384 (inactive)	inactive	4.72% (inactive)
CCSc1nnc(NC(=O)NC(CC)(C(F)(F)F)C(F)(F)F)s1	704	0.5% (inactive)	-56.3% (inactive)	140%	-0.466	-0.955	-0.238	9.07% (inactive)	-0.431 (inactive)	-5e-05 (inactive)	0.00857 (inactive)	inactive	22.7% (inactive)
CSc1nc2sc3c(c2c2nncn12)CCC3	595	-9.4% (inactive)	-93% (inactive)	148%	-0.00236	-1.35	-0.539	-13.3% (inactive)	-0.46 (inactive)	-9.7e-05 (inactive)	0.00506 (inactive)	inactive	46.8% (inactive)
Cc1cccc(-n2ncc3c(NCc4ccco4)ncnc32)c1	648	-12.5% (inactive)	-84.2% (inactive)	165%	0.86	-0.2	-0.239	11.4% (inactive)	-0.385 (inactive)	-4.7e-05 (inactive)	0.00641 (inactive)	inactive	2.88% (inactive)
CCOc1ccc(C2=Nn3c(nnc3-c3ccccc3OC)SC2)cc1	409	35.7% (active)	-453% (inactive)	82.2%	-1.24	0.121	-0.702	4.25% (inactive)	-0.472 (inactive)	-1.9e-05 (inactive)	0.00485 (inactive)	inactive	-11.5% (inactive)
FC(F)(F)c1cccc(N2CCc3cn[nH]c32)c1	690	2.2% (inactive)	-30.9% (inactive)	178%	0.755	0.954	0.248	15.9% (inactive)	-0.48 (inactive)	-6.5e-05 (inactive)	0.00449 (inactive)	inactive	-4.32% (inactive)
